Only some compounds are listed: those with a hit (about 1.8% of all), similar ones and a draw of the others.
M5 PAM: positive allosteric modulators of human muscarinic M5 receptor. P08912. CHO-K1 hM5, Fluo-8 calcium, ACh EC20 PAM; 0% = ACh EC20, 100% = ACh EC100. activation, % at 3 µM. 360,000 compounds, 0.3% hits. AID 624038;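 active = activation above the run cutoff, the mean activation of all test compounds plus 3 SD, cut at about 18% in these data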
Target sequence (P08912 whole entry, looked up): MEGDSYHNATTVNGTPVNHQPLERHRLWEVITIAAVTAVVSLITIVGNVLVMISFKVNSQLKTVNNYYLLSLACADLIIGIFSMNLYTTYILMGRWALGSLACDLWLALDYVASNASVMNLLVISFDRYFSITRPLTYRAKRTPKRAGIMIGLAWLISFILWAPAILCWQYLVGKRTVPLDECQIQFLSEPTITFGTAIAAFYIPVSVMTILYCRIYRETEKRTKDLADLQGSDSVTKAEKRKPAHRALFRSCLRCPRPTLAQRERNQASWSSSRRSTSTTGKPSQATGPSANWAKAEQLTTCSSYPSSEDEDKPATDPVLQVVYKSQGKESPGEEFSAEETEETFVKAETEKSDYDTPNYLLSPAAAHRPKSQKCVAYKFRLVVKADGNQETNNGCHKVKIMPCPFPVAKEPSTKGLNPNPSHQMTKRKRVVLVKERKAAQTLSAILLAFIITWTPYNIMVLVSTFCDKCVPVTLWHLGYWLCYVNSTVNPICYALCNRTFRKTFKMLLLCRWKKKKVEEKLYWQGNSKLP
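Measured by: Fluo-8 calcium fluorescence; material: human M5 receptor in CHO-K1 cells; schedule: Post-acetylcholine fluorescence recording 140 s; benchmarks: low control EC20 acetylcholine (0%), high control EC100 acetylcholine (100%); read-out: Max/basal fluorescence ratio as % of EC20–EC100 ACh window; compound: single dose, 3 µM nominal final test concentration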
CHRM4 agonist: agonists of human muscarinic M4 receptor (CHRM4); 360,000 compounds, 0.14% hits; CHO-K1 hM4/Gqi5, Fluo-8 calcium fluorescence; vehicle 0%, full acetylcholine response 100%; activation, % at 3 µM; AID 624127; P08173;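 active = activation above the run mean over all test wells plus 3 SD, cut at about 32% in these data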;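 note: peak over basal fluorescence ratio per well then scaled between controls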
CHRM4 PAM: positive allosteric modulators of human muscarinic M4 receptor. P08173. 360,000 compounds, 0.4% hits. CHO-K1 hM4/Gqi5, Fluo-8 calcium fluorescence, ACh EC20; 0% = ACh EC20, 100% = maximal ACh. activation, % at 3 µM;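 active = activation above its plate's cutoff, the mean activation of sample wells plus 3 SD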
CHRM5 agonist: CHRM5 agonism in calcium assay; P08912; CHO-K1 hM5 cells, Fluo-8 calcium fluorescence; 0% DMSO wells, 100% maximal acetylcholine response; activation, % at 3 µM; 360,000 compounds, 0.19% hits; AID 624037;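 active = activation above the run's mean over test compounds plus 3 SD, cut at about 23% in these data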;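 note: signal is peak over basal fluorescence ratio across the kinetic read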
CHRM5 antagonist: CHRM5 antagonism in calcium assay; P08912; CHO-hM5 cells, Fluo-8 calcium fluorescence, ACh EC80; inhibition, % at 3 µM; 360,000 compounds, 0.59% hits;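 active = inhibition above a per-plate cutoff, the mean of that plate's test compounds plus 3 SD, cut at about 27% in these data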
M4 antag: antagonists of human muscarinic M4 receptor (CHRM4); CHO-hM4 cells, ACh EC80, Fluo-8 calcium fluorescence; P08173; 360,000 compounds, 0.73% hits; inhibition, % at 3 µM;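 active = inhibition above its plate's cutoff, the mean inhibition of sample wells plus 3 SD, cut at about 27% in these data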
Each line names hits and unclear results; the compound was inactive in the other large screens.

CC(C)CC(=O)Nc1nc2ccc(S(=O)(=O)N3CCOCC3)cc2s1	M5 PAM 19
CC(=O)C1=C(O)C(=O)N(c2cc(C(C)(C)C)on2)C1c1ccc(Br)cc1 (stereo not given)	CHRM4 PAM 30
CN1CCN(CC(O)(c2ccc(Cl)cc2)c2ccc(Cl)cc2)CC1	CHRM5 antagonist 35.8
COc1cccc(NC(=O)CSCC(=O)Nc2ccccc2)c1	none
N#C/C(=N\Nc1ccccc1)C(N)=S	none
Cc1ccc(S(=O)(=O)N2CCC(C(=O)NCCCN3CCCC3=O)CC2)cc1C	CHRM4 PAM 22
CC(=O)c1ccc(N2CCN(S(=O)(=O)c3ccc(-c4cnc(C5CC5)o4)cc3)CC2)cc1	none
CCN(CC)C(=O)N1c2ccccc2C=Cc2ccccc21	none
CCN(Cc1ccc2c(c1)OCCO2)C(=O)CN1C(=O)NC2(CCc3ccccc32)C1=O (stereo not given)	none
Cc1ccccc1-n1c(SCC(=O)N2CCCC2)nnc1-c1ccccn1	M5 PAM 19
CC(C)Nc1nc(Cl)nc(Nc2ccccc2)n1	none
CC(C)n1nc(C(=O)NNC(=O)c2ccncc2)c2ccccc2c1=O	CHRM4 PAM 23
COc1ccc(NC(=S)N2CCC3CC2c2cc(-c4ccc5c(c4)OCO5)ccc23)c(OC)c1 (stereo not given)	none
CC(C)(C)c1ccc(NC(=O)Nc2ccc(F)cc2)cc1	CHRM5 antagonist 78.7, M4 antag 51.5
COC(=O)c1ccc(CN2CCC(Oc3cccc(C(=O)N4CCOCC4)c3)CC2)cc1	CHRM5 antagonist 67, M4 antag 61
CCOC(=O)c1cnc2ccc(Br)cc2c1NCCCN1CCOCC1	CHRM4 PAM 40
Cc1cc(N2CCCCC2)nc(NCc2ccccc2)n1	CHRM4 agonist 37, CHRM5 agonist 33
COc1cc2c(cc1OC)C(=O)N1[C@H]3c4ccccc4OC[C@@H]3[C@H](c3ccccc3)[C@]1(C)C(=O)N2	none
CSc1nncc(-c2ccc(F)c(F)c2)n1	none
CC(C)(C)n1cnc2cc(NCc3ccc(Br)cc3)ccc21	CHRM5 antagonist 27
Cc1ccc2c(c1)CO[C@]21O[C@H](CCO)C[C@H](O)[C@H]1O	none
C=CCN1C(=O)/C(=C/C=C2/N(CC)c3ccc(S(=O)(=O)N(C)C)cc3N2CC)SC1=S	CHRM5 agonist 24.5
COc1ccc(-c2csc(NC(=O)CN3C(=O)C4CC=CCC4C3=O)n2)cc1OC (stereo not given)	CHRM5 antagonist 29
CCN(CC)CCNC1=NCCn2c1cc1cc(OC)ccc12	M5 PAM 20
O=C(Nc1ccccc1)OCc1cncs1	M5 PAM 18
O=C(Nc1ccc(S(=O)(=O)N2CCCC2)cc1)c1ccc(CN2CCc3ccccc3C2)cc1	M4 antag 32
CCOC(=O)c1sc(NS(=O)(=O)c2ccccc2)nc1C	none
Cc1ccc(C)c(Cn2nnc(C(=O)Nc3ccc4c(c3)OCCO4)c2N)c1	CHRM5 agonist 36.2
Cn1c(N)c(Sc2ccc(F)cc2)c(=O)n(C)c1=O	none
COc1ccc(-n2c3c(cc(C(=O)N4CCCCC4)c2=O)C(=O)CC(C)(C)C3)cc1	M4 antag 27
CN(CCOc1ccc(Cl)cc1)C(=O)c1cccc(S(=O)(=O)N2CCN(c3ccccc3)CC2)c1	none
C=CCn1c(CNC(=O)c2ccccc2F)nnc1SCC(=O)N1CCOCC1	none
Cc1ccc(/C=N/NC(=O)Cc2c(F)cccc2Cl)s1	none
COCCCNC(=O)C1c2ccccc2Oc2ccccc21	none
CCCc1nnc(NC(=O)C23CC4CC(CC(C4)C2)C3)s1	none
O=C(Nc1cccc(Cl)c1)Nc1nc(-c2ccc(Cl)cc2)cs1	none
